According to ChEMBL document CHEMBL4706746, “Structural and in Vitro Functional Characterization of a Menthyl TRPM8 Antagonist Indicates Species-Dependent Regulation” (ACS Med Chem Lett, 2021):
Each block holds one compound with its values, some of them ahead of it.

Columns and labels:
Type in all cases: cell-based
[1] = target: T1, Transient receptor potential cation channel subfamily M member 8 (Homo sapiens, UniProt Q7Z2W7); test: Antagonist activity at recombinant human TRPM8 transiently expressed in HEK293 cells assessed as inhibition of menthol-induced calcium flux by whole-cell patch-clamp electrophysiological method
Method in brief: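 Whole-cell patch clamp of HEK293 cells transiently transfected with human TRPM8. Currents were evoked by 500 μM menthol and recorded at +80 mV. Test compound was applied at 1 nM–0.1 mM. Currents were normalized and fitted for IC50. n = 3 cells, SEM.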
Target sequence in this assay (Q7Z2W7 whole entry): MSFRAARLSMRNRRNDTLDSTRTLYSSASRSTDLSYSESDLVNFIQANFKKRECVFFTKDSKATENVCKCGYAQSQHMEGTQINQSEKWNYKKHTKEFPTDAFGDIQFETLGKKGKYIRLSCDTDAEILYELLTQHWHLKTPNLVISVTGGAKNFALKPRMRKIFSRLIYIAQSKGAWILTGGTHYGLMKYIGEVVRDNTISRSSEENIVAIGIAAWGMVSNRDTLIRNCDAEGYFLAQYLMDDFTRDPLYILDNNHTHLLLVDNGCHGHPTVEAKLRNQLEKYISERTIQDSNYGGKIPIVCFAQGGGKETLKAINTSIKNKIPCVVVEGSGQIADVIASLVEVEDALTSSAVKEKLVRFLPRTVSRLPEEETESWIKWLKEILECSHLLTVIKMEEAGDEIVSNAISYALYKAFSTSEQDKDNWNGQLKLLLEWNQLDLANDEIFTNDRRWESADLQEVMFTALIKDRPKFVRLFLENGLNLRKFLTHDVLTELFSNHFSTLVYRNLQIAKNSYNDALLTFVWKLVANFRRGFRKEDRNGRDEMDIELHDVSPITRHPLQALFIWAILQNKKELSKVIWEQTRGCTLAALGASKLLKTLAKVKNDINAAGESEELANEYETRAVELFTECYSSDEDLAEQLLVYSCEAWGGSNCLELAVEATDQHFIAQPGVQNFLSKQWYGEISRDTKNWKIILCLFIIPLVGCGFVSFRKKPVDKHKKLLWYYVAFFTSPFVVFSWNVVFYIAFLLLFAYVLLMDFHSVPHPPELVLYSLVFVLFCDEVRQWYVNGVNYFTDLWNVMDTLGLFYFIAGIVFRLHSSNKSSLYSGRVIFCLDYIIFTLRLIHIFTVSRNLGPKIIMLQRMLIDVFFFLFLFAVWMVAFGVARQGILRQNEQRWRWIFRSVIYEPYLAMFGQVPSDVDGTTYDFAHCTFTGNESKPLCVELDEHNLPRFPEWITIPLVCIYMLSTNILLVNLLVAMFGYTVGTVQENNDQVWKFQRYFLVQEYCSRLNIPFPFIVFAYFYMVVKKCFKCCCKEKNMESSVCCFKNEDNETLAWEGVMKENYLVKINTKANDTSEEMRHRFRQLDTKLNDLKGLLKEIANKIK

[2] = target: T1, Transient receptor potential cation channel subfamily M member 8; test: Antagonist activity at TRPM8 (unknown origin) expressed in CHO cells assessed as inhibition of D-1607-induced reduction in cell viability by measuring cell viability at 10 uM by celltiter-glo ATP chemiluminescence assay relative to control; details: filed as antagonist
Target sequence in this assay (Q7Z2W7 whole entry, looked up): as the sequence (Q7Z2W7 whole entry) above

[3] = target: T1, Transient receptor potential cation channel subfamily M member 8; test: Antagonist activity at recombinant human TRPM8 stably expressed in HEK293 cells assessed as inhibition of icilin-induced intracellular calcium level by Fluo-4NW probe based fluorescence assay
Method in brief: (§1)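 Fluo-4 NW calcium imaging in HEK293 cells expressing human or rat TRPM8. Agonist was 500 nM icilin or 100 μM menthol, with test compound at 0.1–10 μM. IC50 was taken from concentration–response curves. Mean ± SEM, n = 3, N = 3.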
Target sequence in this assay (Q7Z2W7 whole entry): as above

[4] = target: Transient receptor potential cation channel subfamily V member 1 (Homo sapiens) (UniProt Q8NER1); test: Agonist activity at recombinant human TRPV1 stably expressed in HEK293 cells at 133 uM measured after 180 secs by Fluo-8 Calcium dye based fluorescence assay relative to control; details: time 180.0 sec
Method in brief: (§2)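 Ca2+ flux assay in HEK293 cells stably expressing human TRPA1 or TRPV1. Test concentrations were 66.7–333 μM, applied alone. Response is expressed as % activation, normalized to the Emax agonist concentration: AITC 300 μM for TRPA1, capsaicin 3 μM for TRPV1. n = 3.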

[5] = target: Transient receptor potential cation channel subfamily A member 1 (Homo sapiens) (UniProt O75762); test: Antagonist activity at recombinant human TRPA1 stably expressed in HEK293 cells assessed as inhibition of AITC-induced calcium flux at 200 uM preincubated for 5 mins followed by AITC addition and measured after 180 secs by Fluo-8 Calcium dye based fluorescence assay relative to control; details: time 8.0 min
Method in brief: (§3)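 Ca2+ flux assay in HEK293 cells stably expressing human TRPA1 or TRPV1. Test compound was given at 66.7–333 μM, then cells were challenged with agonist at its EC80: AITC 10 μM for TRPA1, capsaicin 0.1 μM for TRPV1. % inhibition is normalized to the EC80 agonist response. n = 3.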

[6] = target: Transient receptor potential cation channel subfamily A member 1 (Homo sapiens) (UniProt O75762); test: Agonist activity at recombinant human TRPA1 stably expressed in HEK293 cells at 200 uM measured after 180 secs by Fluo-8 Calcium dye based fluorescence assay relative to control; details: time 180.0 sec; method in brief: as §2
[7] = target: Transient receptor potential cation channel subfamily V member 1 (Homo sapiens) (UniProt Q8NER1); test: Antagonist activity at recombinant human TRPV1 stably expressed in HEK293 cells assessed as inhibition of capsaicin-induced calcium flux at 200 uM preincubated for 5 mins followed by capsaicin addition and measured after 180 secs by Fluo-8 Calcium dye based fluorescence assay relative to control; details: time 8.0 min; method in brief: as §3
[8] = target: Transient receptor potential cation channel subfamily V member 1 (Homo sapiens) (UniProt Q8NER1); test: Agonist activity at recombinant human TRPV1 stably expressed in HEK293 cells at 200 uM measured after 180 secs by Fluo-8 Calcium dye based fluorescence assay relative to control; details: time 180.0 sec; method in brief: as §2
[9] = target: Transient receptor potential cation channel subfamily A member 1 (Homo sapiens) (UniProt O75762); test: Antagonist activity at recombinant human TRPA1 stably expressed in HEK293 cells assessed as inhibition of AITC-induced calcium flux at 333 uM preincubated for 5 mins followed by AITC addition and measured after 180 secs by Fluo-8 Calcium dye based fluorescence assay relative to control; details: time 8.0 min; method in brief: as §3
[10] = target: Transient receptor potential cation channel subfamily V member 1 (Homo sapiens) (UniProt Q8NER1); test: Antagonist activity at recombinant human TRPV1 stably expressed in HEK293 cells assessed as inhibition of capsaicin-induced calcium flux at 333 uM preincubated for 5 mins followed by capsaicin addition and measured after 180 secs by Fluo-8 Calcium dye based fluorescence assay relative to control; details: time 8.0 min; method in brief: as §3
[11] = target: Transient receptor potential cation channel subfamily A member 1 (Homo sapiens) (UniProt O75762); test: Agonist activity at recombinant human TRPA1 stably expressed in HEK293 cells at 66.7 uM measured after 180 secs by Fluo-8 Calcium dye based fluorescence assay relative to control; details: time 180.0 sec; method in brief: as §2
[12] = target: Transient receptor potential cation channel subfamily A member 1 (Homo sapiens) (UniProt O75762); test: Agonist activity at recombinant human TRPA1 stably expressed in HEK293 cells at 267 uM measured after 180 secs by Fluo-8 Calcium dye based fluorescence assay relative to control; details: time 180.0 sec; method in brief: as §2
[13] = target: Transient receptor potential cation channel subfamily V member 1 (Homo sapiens) (UniProt Q8NER1); test: Antagonist activity at recombinant human TRPV1 stably expressed in HEK293 cells assessed as inhibition of capsaicin-induced calcium flux at 267 uM preincubated for 5 mins followed by capsaicin addition and measured after 180 secs by Fluo-8 Calcium dye based fluorescence assay relative to control; details: time 8.0 min; method in brief: as §3
[14] = target: Transient receptor potential cation channel subfamily V member 1 (Homo sapiens) (UniProt Q8NER1); test: Agonist activity at recombinant human TRPV1 stably expressed in HEK293 cells at 66.7 uM measured after 180 secs by Fluo-8 Calcium dye based fluorescence assay relative to control; details: time 180.0 sec; method in brief: as §2
[15] = target: Transient receptor potential cation channel subfamily A member 1 (Homo sapiens) (UniProt O75762); test: Antagonist activity at recombinant human TRPA1 stably expressed in HEK293 cells assessed as inhibition of AITC-induced calcium flux at 66.7 uM preincubated for 5 mins followed by AITC addition and measured after 180 secs by Fluo-8 Calcium dye based fluorescence assay relative to control; details: time 8.0 min; method in brief: as §3
[16] = target: T2, Transient receptor potential cation channel subfamily M member 8 (Rattus norvegicus, UniProt Q8R455); test: Antagonist activity at recombinant rat TRPM8 stably expressed in HEK293 cells assessed as inhibition of menthol-induced intracellular calcium level by Fluo-4NW probe based fluorescence assay; method in brief: as §1
Homo sapiens [17] = species on record: Homo sapiens; test: Selectivity ratio of IC50 for antagonist activity at human TRPA1 stably expressed in HEK293 cells to IC50 for antagonist activity at recombinant human TRPM8 stably expressed in HEK293 cells
[18] = target: Transient receptor potential cation channel subfamily A member 1 (Homo sapiens) (UniProt O75762); test: Agonist activity at recombinant human TRPA1 stably expressed in HEK293 cells at 133 uM measured after 180 secs by Fluo-8 Calcium dye based fluorescence assay relative to control; details: time 180.0 sec; method in brief: as §2
[19] = target: Transient receptor potential cation channel subfamily A member 1 (Homo sapiens) (UniProt O75762); test: Antagonist activity at recombinant human TRPA1 stably expressed in HEK293 cells assessed as inhibition of AITC-induced calcium flux at 267 uM preincubated for 5 mins followed by AITC addition and measured after 180 secs by Fluo-8 Calcium dye based fluorescence assay relative to control; details: time 8.0 min; method in brief: as §3
[20] = target: Transient receptor potential cation channel subfamily A member 1 (Homo sapiens) (UniProt O75762); test: Agonist activity at recombinant human TRPA1 stably expressed in HEK293 cells at 333 uM measured after 180 secs by Fluo-8 Calcium dye based fluorescence assay relative to control; details: time 180.0 sec; method in brief: as §2
[21] = target: Transient receptor potential cation channel subfamily V member 1 (Homo sapiens) (UniProt Q8NER1); test: Antagonist activity at recombinant human TRPV1 stably expressed in HEK293 cells assessed as inhibition of capsaicin-induced calcium flux at 133 uM preincubated for 5 mins followed by capsaicin addition and measured after 180 secs by Fluo-8 Calcium dye based fluorescence assay relative to control; details: time 8.0 min; method in brief: as §3
[22] = target: Transient receptor potential cation channel subfamily V member 1 (Homo sapiens) (UniProt Q8NER1); test: Agonist activity at recombinant human TRPV1 stably expressed in HEK293 cells at 267 uM measured after 180 secs by Fluo-8 Calcium dye based fluorescence assay relative to control; details: time 180.0 sec; method in brief: as §2
[23] = target: T2, Transient receptor potential cation channel subfamily M member 8; test: Antagonist activity at recombinant rat TRPM8 stably expressed in HEK293 cells assessed as inhibition of icilin-induced intracellular calcium level by Fluo-4NW probe based fluorescence assay; method in brief: as §1
[24] = target: Transient receptor potential cation channel subfamily A member 1 (Homo sapiens) (UniProt O75762); test: Antagonist activity at recombinant human TRPA1 stably expressed in HEK293 cells assessed as inhibition of AITC-induced calcium flux at 133 uM preincubated for 5 mins followed by AITC addition and measured after 180 secs by Fluo-8 Calcium dye based fluorescence assay relative to control; details: time 8.0 min; method in brief: as §3
[25] = target: Transient receptor potential cation channel subfamily V member 1 (Homo sapiens) (UniProt Q8NER1); test: Agonist activity at recombinant human TRPV1 stably expressed in HEK293 cells at 333 uM measured after 180 secs by Fluo-8 Calcium dye based fluorescence assay relative to control; details: time 180.0 sec; method in brief: as §2
Homo sapiens [26] = species on record: Homo sapiens; test: Selectivity ratio of IC50 for antagonist activity at human TRPV1 stably expressed in HEK293 cells to IC50 for antagonist activity at recombinant human TRPM8 stably expressed in HEK293 cells
[27] = target: Transient receptor potential cation channel subfamily V member 1 (Homo sapiens) (UniProt Q8NER1); test: Antagonist activity at recombinant human TRPV1 stably expressed in HEK293 cells assessed as inhibition of capsaicin-induced calcium flux at 66.7 uM preincubated for 5 mins followed by capsaicin addition and measured after 180 secs by Fluo-8 Calcium dye based fluorescence assay relative to control; details: time 8.0 min; method in brief: as §3
[28] = target: T1, Transient receptor potential cation channel subfamily M member 8; test: Antagonist activity at recombinant human TRPM8 stably expressed in HEK293 cells assessed as inhibition of menthol-induced intracellular calcium level by Fluo-4NW probe based fluorescence assay; method in brief: as §1
Target sequence in this assay (Q7Z2W7 whole entry): as above

[29] = target: T2, Transient receptor potential cation channel subfamily M member 8; test: Antagonist activity at recombinant rat TRPM8 stably expressed in HEK293 cells assessed as inhibition of icilin-induced intracellular calcium level preincubated for 5 mins followed by icilin addition by Fluo-4Am dye based fluorescence assay
[30] = target: Transient receptor potential cation channel subfamily A member 1 (Rattus norvegicus, UniProt Q6RI86); test: Agonist activity at recombinant rat TRPA1 stably expressed in HEK293 cells assessed as increase in intracellular calcium release by Fluo-4AM dye based fluorescence assay

T2 sequence (Q8R455 whole entry): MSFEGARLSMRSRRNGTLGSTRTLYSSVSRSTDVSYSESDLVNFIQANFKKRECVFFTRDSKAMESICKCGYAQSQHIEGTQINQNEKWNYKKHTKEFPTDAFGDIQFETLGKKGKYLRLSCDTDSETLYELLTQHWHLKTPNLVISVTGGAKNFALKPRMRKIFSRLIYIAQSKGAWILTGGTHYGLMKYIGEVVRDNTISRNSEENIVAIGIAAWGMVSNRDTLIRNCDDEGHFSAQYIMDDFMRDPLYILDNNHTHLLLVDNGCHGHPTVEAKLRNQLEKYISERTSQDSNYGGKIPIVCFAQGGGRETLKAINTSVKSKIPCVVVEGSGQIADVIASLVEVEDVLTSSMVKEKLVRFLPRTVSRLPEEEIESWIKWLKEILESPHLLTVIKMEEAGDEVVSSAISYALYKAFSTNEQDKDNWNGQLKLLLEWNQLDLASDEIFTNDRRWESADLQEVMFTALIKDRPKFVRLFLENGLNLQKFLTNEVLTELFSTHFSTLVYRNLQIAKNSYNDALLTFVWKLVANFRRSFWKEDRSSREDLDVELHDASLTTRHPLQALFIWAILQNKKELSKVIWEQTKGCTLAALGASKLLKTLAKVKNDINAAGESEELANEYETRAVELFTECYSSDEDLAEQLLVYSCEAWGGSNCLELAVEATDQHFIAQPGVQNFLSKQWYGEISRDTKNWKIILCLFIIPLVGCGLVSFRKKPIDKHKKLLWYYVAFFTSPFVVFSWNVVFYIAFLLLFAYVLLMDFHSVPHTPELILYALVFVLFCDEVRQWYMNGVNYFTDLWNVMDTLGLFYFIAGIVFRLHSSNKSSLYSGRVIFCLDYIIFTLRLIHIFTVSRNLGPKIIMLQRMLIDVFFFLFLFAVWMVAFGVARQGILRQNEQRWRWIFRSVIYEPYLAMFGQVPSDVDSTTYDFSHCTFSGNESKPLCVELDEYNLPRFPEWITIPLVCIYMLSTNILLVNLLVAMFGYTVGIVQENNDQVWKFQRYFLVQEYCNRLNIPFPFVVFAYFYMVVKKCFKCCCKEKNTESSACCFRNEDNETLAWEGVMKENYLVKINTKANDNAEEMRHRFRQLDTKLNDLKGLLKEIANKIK
Chain of Transient receptor potential cation channel subfamily V member 1 (Homo sapiens) (Q8NER1 whole entry): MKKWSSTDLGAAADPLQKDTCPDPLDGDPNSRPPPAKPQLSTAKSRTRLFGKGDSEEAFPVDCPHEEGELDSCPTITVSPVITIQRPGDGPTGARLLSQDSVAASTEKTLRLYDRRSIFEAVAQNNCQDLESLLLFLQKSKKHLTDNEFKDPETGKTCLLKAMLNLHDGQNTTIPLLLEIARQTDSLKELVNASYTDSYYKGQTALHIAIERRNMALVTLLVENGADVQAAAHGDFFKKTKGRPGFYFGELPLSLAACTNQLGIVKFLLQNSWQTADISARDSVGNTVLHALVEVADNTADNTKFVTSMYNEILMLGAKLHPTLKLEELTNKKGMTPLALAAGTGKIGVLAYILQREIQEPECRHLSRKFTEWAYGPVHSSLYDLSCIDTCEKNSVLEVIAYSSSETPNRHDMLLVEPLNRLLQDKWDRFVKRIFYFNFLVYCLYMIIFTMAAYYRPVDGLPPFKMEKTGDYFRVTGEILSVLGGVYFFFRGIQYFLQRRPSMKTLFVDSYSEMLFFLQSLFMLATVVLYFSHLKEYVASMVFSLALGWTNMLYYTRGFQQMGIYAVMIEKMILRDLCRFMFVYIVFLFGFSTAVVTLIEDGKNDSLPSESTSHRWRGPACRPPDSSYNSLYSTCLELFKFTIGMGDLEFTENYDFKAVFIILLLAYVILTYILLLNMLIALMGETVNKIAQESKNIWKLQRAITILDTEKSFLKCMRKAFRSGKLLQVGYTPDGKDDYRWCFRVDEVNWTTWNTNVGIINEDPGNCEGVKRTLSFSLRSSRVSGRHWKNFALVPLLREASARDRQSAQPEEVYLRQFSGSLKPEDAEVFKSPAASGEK
Chain of Transient receptor potential cation channel subfamily A member 1 (Homo sapiens) (O75762 whole entry): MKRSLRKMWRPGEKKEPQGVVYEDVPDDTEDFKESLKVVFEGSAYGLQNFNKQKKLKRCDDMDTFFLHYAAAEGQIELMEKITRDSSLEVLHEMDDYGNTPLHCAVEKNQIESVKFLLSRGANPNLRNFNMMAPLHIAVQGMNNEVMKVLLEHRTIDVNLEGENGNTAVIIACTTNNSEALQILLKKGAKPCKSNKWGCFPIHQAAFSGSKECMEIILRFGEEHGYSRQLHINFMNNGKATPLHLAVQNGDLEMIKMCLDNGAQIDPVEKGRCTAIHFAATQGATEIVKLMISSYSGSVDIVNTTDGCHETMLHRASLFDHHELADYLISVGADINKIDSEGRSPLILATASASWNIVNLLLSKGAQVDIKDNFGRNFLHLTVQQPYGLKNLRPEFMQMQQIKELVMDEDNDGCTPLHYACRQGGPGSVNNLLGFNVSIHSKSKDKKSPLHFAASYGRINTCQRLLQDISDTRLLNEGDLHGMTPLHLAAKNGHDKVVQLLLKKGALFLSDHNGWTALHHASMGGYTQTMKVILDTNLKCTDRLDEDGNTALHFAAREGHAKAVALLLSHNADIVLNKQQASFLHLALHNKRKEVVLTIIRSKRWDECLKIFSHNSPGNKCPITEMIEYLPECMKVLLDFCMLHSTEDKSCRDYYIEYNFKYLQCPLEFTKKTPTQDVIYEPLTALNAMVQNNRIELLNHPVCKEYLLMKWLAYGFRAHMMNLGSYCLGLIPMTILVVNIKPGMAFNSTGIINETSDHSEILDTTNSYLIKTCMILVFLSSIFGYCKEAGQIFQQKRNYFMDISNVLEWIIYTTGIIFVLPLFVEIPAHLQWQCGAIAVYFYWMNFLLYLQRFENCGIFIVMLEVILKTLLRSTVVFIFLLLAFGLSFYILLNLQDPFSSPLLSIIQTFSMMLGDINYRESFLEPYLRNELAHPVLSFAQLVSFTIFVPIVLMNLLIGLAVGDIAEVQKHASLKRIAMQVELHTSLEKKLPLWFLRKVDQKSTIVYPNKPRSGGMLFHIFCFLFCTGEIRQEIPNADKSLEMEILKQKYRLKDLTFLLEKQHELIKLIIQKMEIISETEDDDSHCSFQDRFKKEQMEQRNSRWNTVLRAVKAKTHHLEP

IC50 [1]: 2 µM
Compound: C=C1[C@H](C)CC[C@@H](C(C)C)[C@@H]1OC(=O)c1ccccc1

Compound: CC(C)[C@@H]1CC[C@@H](C)C[C@H]1OC(=O)N1CCc2ccccc2C1
Activity [2]: 112%

IC50 [3]: 1.8 µM
Activity [4]: 3.6%
inhibition [5]: 18.7%
Activity [6]: 0.95%
inhibition [7]: -5.89%
Activity [8]: 4.8%
inhibition [9]: 11.9%
inhibition [10]: 7.64%
Activity [11]: -0.83%
Activity [12]: 2.1%
inhibition [13]: 6.79%
Activity [14]: 1.3%
inhibition [15]: 18.3%
IC50 [16]: 0.117 µM
Activity [18]: -0.2%
inhibition [19]: 16.8%
Activity [20]: 3.4%
inhibition [21]: -7.44%
Activity [22]: 4.57%
IC50 [23]: 0.521 µM
inhibition [24]: 24.9%
Activity [25]: 7.9%
inhibition [27]: -3.6%
IC50 [1]: 0.7 µM
IC50 [28]: 0.805 µM
Compound: CC(C)[C@@H]1CC[C@@H](C)C[C@H]1NC(=O)c1ccc(-c2ccccc2)cc1
Ratio IC50 (Homo sapiens [17]): > 400
Ratio IC50 (Homo sapiens [26]): > 400

Compound: C=C(C)[C@@H]1CCC(C)=C[C@H]1c1c(O)cc(CCC)cc1O [CANNABIDIVARIN]
IC50 [29]: 0.9 µM
EC50 [30]: 0.42 µM
